Data from ChEMBL document CHEMBL1130139, “Synthesis and activity of 6-substituted purine linker amino acid immunostimulants” (1997).
“And” between values parts separate entries of the source, which are not always exact repeats. Equal values may be shown once.

How the values were obtained:
Format in all cases: functional
[1] = organism: Mus musculus; test: In vitro cytotoxic T-Lymphocyte (CTL) activity relative to interleukin 2 was obtained at a concentration of 10 e -7 M(++ +represents 61 - 80% of interleukin 2)
Procedure, shortened: (§1)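 Splenocytes from 6- to 8-week-old female C57BL/6 and irradiated (3000 rads) DBA/2 mice, 10⁷ cells, were cultured together in RPMI 1640 with 10% FCS. Culture ran 120 h at 37 °C in 5% CO₂, with [³H]thymidine pulse of an aliquot. Percent specific lysis was scaled to IL 2 (taken as 100%) and scored 0 to ++++ in 20% bands.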

[2] = organism: Mus musculus; test: In vitro cytotoxic T-Lymphocyte (CTL) activity relative to interleukin 2 was obtained at a concentration of 10 e -7 M(+ represents 21 - 40% of interleukin 2); procedure, shortened: as §1
[3] = organism: Mus musculus; test: In vitro cytotoxic T-Lymphocyte (CTL) activity relative to interleukin 2 was obtained at a concentration of 10 e -7 M(++ represents 41 - 60% of interleukin 2); procedure, shortened: as §1
[4] = organism: Mus musculus; test: In vitro cytotoxic T-Lymphocyte (CTL) activity relative to interleukin 2 was obtained at a concentration of 10 e -5 M(++ represents 41 - 60% of interleukin 2); procedure, shortened: as §1
[5] = organism: Mus musculus; test: In vitro cytotoxic T-Lymphocyte (CTL) activity relative to interleukin 2 was obtained at a concentration of 10 e -5 M(+ represents 21 - 40% of interleukin 2); procedure, shortened: as §1
[6] = test system: Mus musculus; test: In vivo spleen immunophenotyping (Ly5 cells) assay was performed by injecting 0 mg/Kg of compound intraperitoneally in mice
Procedure, shortened: (§2)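 Female 6- to 8-week-old C57BL/6 mice were dosed ip once daily for one, four or nine consecutive days, drug in physiological saline. For single dosing, groups of seven were used. Blood and spleen cells were ACK-lysed (pH 7.3, 5 min) and PBS-washed, then stained 45 min on ice with FITC/PE surface-marker antibodies. Cells were fixed in 1% paraformaldehyde and read by flow cytometry as relative subset percentages.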

[7] = test system: Mus musculus; test: In vivo spleen immunophenotyping (TCR cells) assay was performed by injecting 25 mg/Kg of compound intraperitoneally in mice; procedure, shortened: as §2
[8] = test system: Mus musculus; test: In vivo immunophenotyping (CD4-CD8- cells) assay was performed by injecting 50 mg/Kg of compound intraperitoneally in mice and blood is collected; procedure, shortened: as §2
[9] = test system: Mus musculus; test: In vivo spleen immunophenotyping (CD8+CD45+ cells) assay was performed by injecting 50 mg/Kg of compound intraperitoneally in mice; procedure, shortened: as §2
[10] = test system: Mus musculus; test: In vivo immunophenotyping (CD4-CD8- cells) assay was performed by injecting 25 mg/Kg of compound intraperitoneally in mice and blood is collected; procedure, shortened: as §2
[11] = test system: Mus musculus; test: In vivo blood immunophenotyping (NK+CD3- cells) assay was performed by injecting 0 mg/Kg of compound intraperitoneally in mice; procedure, shortened: as §2
[12] = test system: Mus musculus; test: In vivo immunophenotyping (CD4-CD8- cells) assay was performed by injecting 100 mg/Kg of compound intraperitoneally in mice and blood is collected; procedure, shortened: as §2
[13] = test system: Mus musculus; test: In vivo blood immunophenotyping (NK+CD3+ cells) assay was performed by injecting 0 mg/Kg of compound intraperitoneally in mice; procedure, shortened: as §2
[14] = test system: Mus musculus; test: In vivo spleen immunophenotyping (Ly5 cells) assay was performed by injecting 50 mg/Kg of compound intraperitoneally in mice; procedure, shortened: as §2
[15] = test system: Mus musculus; test: In vivo blood immunophenotyping (CD8+CD45+ cells) assay was performed by injecting 100 mg/Kg of compound intraperitoneally in mice; procedure, shortened: as §2
[16] = test system: Mus musculus; test: In vivo blood immunophenotyping (CD4+CD45+ cells) assay was performed by injecting 50 mg/Kg of compound intraperitoneally in mice; procedure, shortened: as §2
[17] = test system: Mus musculus; test: In vivo spleen immunophenotyping (CD8+CD45+ cells) assay was performed by injecting 0 mg/Kg of compound intraperitoneally in mice; procedure, shortened: as §2
[18] = test system: Mus musculus; test: In vivo spleen immunophenotyping (CD8+CD45+ cells) assay was performed by injecting 25 mg/Kg of compound intraperitoneally in mice; procedure, shortened: as §2
[19] = test system: Mus musculus; test: In vivo blood immunophenotyping (CD8+CD45+ cells) assay was performed by injecting 50 mg/Kg of compound intraperitoneally in mice; procedure, shortened: as §2
[20] = test system: Mus musculus; test: In vivo blood immunophenotyping (NK+CD3+ cells) assay was performed by injecting 25 mg/Kg of compound intraperitoneally in mice; procedure, shortened: as §2
[21] = test system: Mus musculus; test: In vivo blood immunophenotyping (CD8+CD45+ cells) assay was performed by injecting 0 mg/Kg of compound intraperitoneally in mice; procedure, shortened: as §2
[22] = test system: Mus musculus; test: In vivo blood immunophenotyping (CD4+CD45+ cells) assay was performed by injecting 100 mg/Kg of compound intraperitoneally in mice; procedure, shortened: as §2
[23] = test system: Mus musculus; test: In vivo blood immunophenotyping (NK+CD3- cells) assay was performed by injecting 50 mg/Kg of compound intraperitoneally in mice; procedure, shortened: as §2
[24] = test system: Mus musculus; test: In vivo spleen immunophenotyping (Ly5 cells) assay was performed by injecting 25 mg/Kg of compound intraperitoneally in mice; procedure, shortened: as §2
[25] = test system: Mus musculus; test: In vivo blood immunophenotyping (CD4+CD45+ cells) assay was performed by injecting 0 mg/Kg of compound intraperitoneally in mice; procedure, shortened: as §2
[26] = test system: Mus musculus; test: In vivo spleen immunophenotyping (CD8+CD45+ cells) assay was performed by injecting 100 mg/Kg of compound intraperitoneally in mice; procedure, shortened: as §2
[27] = test system: Mus musculus; test: In vivo blood immunophenotyping (CD4+CD45+ cells) assay was performed by injecting 25 mg/Kg of compound intraperitoneally in mice; procedure, shortened: as §2
[28] = test system: Mus musculus; test: In vivo spleen immunophenotyping (TCR cells) assay was performed by injecting 50 mg/Kg of compound intraperitoneally in mice; procedure, shortened: as §2
[29] = test system: Mus musculus; test: In vivo blood immunophenotyping (CD4-CD11b+ cells) assay was performed by injecting 0 mg/Kg of compound intraperitoneally in mice; procedure, shortened: as §2
[30] = test system: Mus musculus; test: In vivo blood immunophenotyping (CD4-CD11b+ cells) assay was performed by injecting 50 mg/Kg of compound intraperitoneally in mice; procedure, shortened: as §2
[31] = test system: Mus musculus; test: In vivo blood immunophenotyping (NK+CD3+ cells) assay was performed by injecting 50 mg/Kg of compound intraperitoneally in mice; procedure, shortened: as §2
[32] = test system: Mus musculus; test: In vivo spleen immunophenotyping (TCR cells) assay was performed by injecting 0 mg/Kg of compound intraperitoneally in mice; procedure, shortened: as §2
[33] = test system: Mus musculus; test: In vivo blood immunophenotyping (NK+CD3- cells) assay was performed by injecting 25 mg/Kg of compound intraperitoneally in mice; procedure, shortened: as §2
[34] = test system: Mus musculus; test: In vivo blood immunophenotyping (CD8+CD45+ cells) assay was performed by injecting 25 mg/Kg of compound intraperitoneally in mice; procedure, shortened: as §2
[35] = test system: Mus musculus; test: In vivo blood immunophenotyping (CD4-CD11b+ cells) assay was performed by injecting 25 mg/Kg of compound intraperitoneally in mice; procedure, shortened: as §2
[36] = test system: Mus musculus; test: In vivo immunophenotyping (CD4-CD8- cells) assay was performed by injecting 0 mg/Kg of compound intraperitoneally in mice and blood is collected; procedure, shortened: as §2
[37] = test system: Mus musculus; test: In vivo immunophenotyping (CD4+ cells) assay was performed by injecting 0 mg/Kg of compound intraperitoneally in mice and blood is collected; procedure, shortened: as §2
[38] = organism: Mus musculus; test: In vitro cytotoxic T-Lymphocyte (CTL) activity relative to interleukin 2 was obtained at a concentration of 10 e -9 M(++ represents 41 - 60% of interleukin 2); procedure, shortened: as §1
[39] = organism: Mus musculus; test: In vitro cytotoxic T-Lymphocyte (CTL) activity relative to interleukin 2 was obtained at a concentration of 10 e -7 M(++++ represents 81 - 100% of interleukin 2); procedure, shortened: as §1
[40] = organism: Mus musculus; test: In vitro cytotoxic T-Lymphocyte (CTL) activity relative to interleukin 2 was obtained at a concentration of 10 e -7 M(++ represents 21 - 40% of interleukin 2); conditions: in the assay text read “+ represents” for “++ represents”; procedure, shortened: as §1
[41] = organism: Mus musculus; test: In vitro cytotoxic T-Lymphocyte (CTL) activity relative to interleukin 2 was obtained at a concentration of 10 e […](++ represents 41 - 60% of interleukin 2); procedure, shortened: as §1
[42] = organism: Mus musculus; test: In vitro cytotoxic T-Lymphocyte (CTL) activity relative to interleukin 2 was obtained at a concentration of 10 e -7 M (++ represents 41 - 60% of interleukin 2); procedure, shortened: as §1
[43] = organism: Mus musculus; test: In vitro cytotoxic T-Lymphocyte (CTL) activity relative to interleukin 2 was obtained at a concentration of 10 e -5 M (+ represents 21 - 40% of interleukin 2); procedure, shortened: as §1

SMILES: N=C(N)NCCCC(NC(=O)OCCCCCn1cnc2c(N)ncnc21)C(=O)O (single isomer, unassigned)
- CTL activity [1]: +
- CTL activity [2]: 21 - 40% of interleukin 2

SMILES: CN(C)c1ncnc2c1ncn2CCCCCOC(=O)NCC(=O)O
- CTL activity [2]: 21 - 40% of interleukin 2

SMILES: CN(C)c1ncnc2c1ncn2C[C@H]1CC[C@H](COC(=O)N[C@@H](CCCNC(=N)N)C(=O)O)CC1
- CTL activity [3]: 41 - 60% of interleukin 2

SMILES: N=C(N)NCCCC(NC(=O)OCCCCCn1cnc2cncnc21)C(=O)O (single isomer, unassigned)
- CTL activity [4]: 41 - 60% of interleukin 2

SMILES: N=C(N)NCCC[C@@H](NC(=O)OCCCCCn1cnc2c(O)ncnc21)C(=O)O
- CTL activity [3]: 41 - 60% of interleukin 2

SMILES: CN(C)c1ncnc2c1ncn2CCCCCOC(=O)NC(CCCNC(N)=O)C(=O)O (stereo not drawn)
- CTL activity [5]: 21 - 40% of interleukin 2

SMILES: CN(C)c1ncnc2c1ncn2CCCCCCOC(=O)N[C@@H](CCCNC(=N)N)C(=O)O
- CTL activity [3]: 41 - 60% of interleukin 2

SMILES: CN(C)c1ncnc2c1ncn2CCCCCOC(=O)N[C@@H](CCCNC(=N)N)C(=O)O [BCH-1393]
- Mean [6]: 55.5
- Mean [7]: 39.8
- Mean [8]: 74.7
- Mean [9]: 8.92
- Mean [10]: 70.7
- Mean [11]: 6.01
- Mean [12]: 82.1
- Mean [13]: 3.43
- Mean [14]: 50.4
- Mean [15]: 9.96
- Mean [16]: 22.1
- Mean [17]: 7.81
- Mean [18]: 7.46
- Mean [19]: 10.1 and 9.06
- Mean [20]: 5.84
- Mean [21]: 8.25 and 6.9
- Mean [22]: 20.6
- Mean [23]: 8.14
- Mean [24]: 54.1
- Mean [25]: 17.5
- Mean [26]: 9.13
- Mean [27]: 18.5
- Mean [28]: 45.1
- Mean [29]: 9.6
- Mean [30]: 9.68
- Mean [31]: 3.25
- Mean [32]: 38.9
- Mean [33]: 5.9
- Mean [34]: 11.7 and 8.39
- Mean [35]: 13.7
- Mean [36]: 65.9
- Mean [37]: 20.9 and 8.1

SMILES: CN(C)c1ncnc2c1ncn2CCCCOC(=O)N[C@@H](CCCNC(=N)N)C(=O)O
- CTL activity [38]: 41 - 60% of interleukin 2

SMILES: N=C(N)NCCCC(NC(=O)OCCCCCn1cnc2c(NN)ncnc21)C(=O)O (single isomer, unassigned)
- CTL activity [39]: ++

SMILES: N=C(N)NCCC[C@H](NC(=O)OCCCCCn1cnc2c(N3CCC3)ncnc21)C(=O)O
- CTL activity [40]: 21 - 40% of interleukin 2

SMILES: N=C(N)NCCCC(NC(=O)OCCCCCn1cnc2c(S)ncnc21)C(=O)O (single isomer, unassigned)
- CTL activity [2]: 21 - 40% of interleukin 2

SMILES: N=C(N)NCCCC(NC(=O)OCCCCCn1cnc2c(O)ncnc21)C(=O)O (single isomer, unassigned)
- CTL activity [3]: 41 - 60% of interleukin 2

SMILES: CN(C)c1ncnc2c1ncn2CCCCCO
- CTL activity [41]: 41 - 60% of interleukin 2

SMILES: CN(C)c1ncnc2c1ncn2C[C@H]1CC[C@@H](COC(=O)N[C@@H](CCCNC(=N)N)C(=O)O)CC1
- CTL activity [5]: 21 - 40% of interleukin 2

SMILES: CN(C)c1ncnc2c1ncn2CCCCCNC(=O)OCCCCCn1cnc2c(N(C)C)ncnc21
- CTL activity [3]: 41 - 60% of interleukin 2

SMILES: CN(C)c1ncnc2c1ncn2CCSCCOC(=O)NC(CCCNC(=N)N)C(=O)O (single isomer, unassigned)
- CTL activity [42]: 41 - 60% of interleukin 2

SMILES: N=C(N)NCCC[C@H](NC(=O)OCCCCCn1cnc2c(NC3CC3)ncnc21)C(=O)O
- CTL activity [40]: 21 - 40% of interleukin 2

SMILES: CNc1ncnc2c1ncn2CCCCCOC(=O)NC(CCCNC(=N)N)C(=O)O (single isomer, unassigned)
- CTL activity [43]: 21 - 40% of interleukin 2

SMILES: CC1CN1c1ncnc2c1ncn2CCCCCOC(=O)N[C@@H](CCCNC(=N)N)C(=O)O (stereo partly drawn)
- CTL activity [3]: 41 - 60% of interleukin 2

SMILES: CN(C)c1ncnc2c1ncn2CCCCCOC(=O)CCN
- CTL activity [3]: 41 - 60% of interleukin 2
